Source: PubChem BioAssay
The list is not random: actives were taken first. Their share in the collection is about 4.8%.
ERa SRC1 pot: enhancers of ERα–SRC-1 coactivator binding, primary screen, biochemical, TR-FRET, ERα LBD, low estradiol; Estrogen receptor (Homo sapiens), P03372; TR-FRET ERalpha-LBD/SRC-Cy5 coactivator binding, 2 h; 100 = basal binding, no effect; coactivator binding (% of control), % at 25.6 µM; 86,000 tested, 1.3% active; in the data active means activity above about 200%;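 further: binding measured in presence of low estradiol as agonist stimulus; 0% = peptide alone without receptor and 100% = receptor with peptide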
ERa coact inh: ERα–SRC-1 coactivator interaction inhibitors, primary screen, biochemical, TR-FRET, ERα LBD, estradiol-bound; Estrogen receptor (Homo sapiens), P03372; TR-FRET ER-alpha LBD / SRC-1 peptide; inhibition, % at 25.6 µM; 86,000 tested, 1.7% active; AID 629, 2007; in the data active means inhibition above about 50%;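 further: 0% = receptor plus peptide control and 100% = peptide only without receptor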
RORA act: activators of orphan receptor RORA, primary screen, cell-based, luminescence | Nuclear receptor ROR-alpha (Homo sapiens), P35398 | CHO-K1 Gal4-RORA LBD luciferase reporter; percent increase over mock-subtracted basal signal | activation, % at 10 µM | 65,000 tested, 1.5% active | AID 560, 2006;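 active means activation above the mean of all tested compounds plus 3 SD, cut at about 49% in these data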;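 further: 0% = DMSO-treated RORA cells and 100% = added signal equal to DMSO minus mock-transfected cells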
ERb coact inh: inhibitors of ERβ-SRC1 coactivator interaction, primary screen, biochemical, TR-FRET, ERβ LBD, SRC-1 peptide. 86,000 tested, 1.3% active. inhibition, % at 25.6 µM. Estrogen receptor beta (Homo sapiens), Q92731. TR-FRET ER-beta LBD / SRC1-Cy5 peptide binding; receptor agonist-loaded with 1 µM estradiol;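 active means compounds whose percent inhibition of the receptor-coactivator binding signal exceeds about 50% in the single-dose screen, limit read from the data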;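 further: 0% = receptor plus peptide wells without compound and 100% = peptide-only wells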
Pyk2 oligo antag: antagonists of Pyk2 self-association, primary screen, Q293 cells, FERM NanoBiT luminescence, HTS. stronger effect = lower value. z-score (the deposit names both 25 µM and 10 µM). 99,000 tested, 0.83% active;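 active means Z-score of -3 or lower, scaled per plate to the spread of control and sample wells; inactive means z-score above -3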;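 further: negative z-score means lost luminescence so less FERM oligomerization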
Target sequence (Q14289 whole entry, looked up): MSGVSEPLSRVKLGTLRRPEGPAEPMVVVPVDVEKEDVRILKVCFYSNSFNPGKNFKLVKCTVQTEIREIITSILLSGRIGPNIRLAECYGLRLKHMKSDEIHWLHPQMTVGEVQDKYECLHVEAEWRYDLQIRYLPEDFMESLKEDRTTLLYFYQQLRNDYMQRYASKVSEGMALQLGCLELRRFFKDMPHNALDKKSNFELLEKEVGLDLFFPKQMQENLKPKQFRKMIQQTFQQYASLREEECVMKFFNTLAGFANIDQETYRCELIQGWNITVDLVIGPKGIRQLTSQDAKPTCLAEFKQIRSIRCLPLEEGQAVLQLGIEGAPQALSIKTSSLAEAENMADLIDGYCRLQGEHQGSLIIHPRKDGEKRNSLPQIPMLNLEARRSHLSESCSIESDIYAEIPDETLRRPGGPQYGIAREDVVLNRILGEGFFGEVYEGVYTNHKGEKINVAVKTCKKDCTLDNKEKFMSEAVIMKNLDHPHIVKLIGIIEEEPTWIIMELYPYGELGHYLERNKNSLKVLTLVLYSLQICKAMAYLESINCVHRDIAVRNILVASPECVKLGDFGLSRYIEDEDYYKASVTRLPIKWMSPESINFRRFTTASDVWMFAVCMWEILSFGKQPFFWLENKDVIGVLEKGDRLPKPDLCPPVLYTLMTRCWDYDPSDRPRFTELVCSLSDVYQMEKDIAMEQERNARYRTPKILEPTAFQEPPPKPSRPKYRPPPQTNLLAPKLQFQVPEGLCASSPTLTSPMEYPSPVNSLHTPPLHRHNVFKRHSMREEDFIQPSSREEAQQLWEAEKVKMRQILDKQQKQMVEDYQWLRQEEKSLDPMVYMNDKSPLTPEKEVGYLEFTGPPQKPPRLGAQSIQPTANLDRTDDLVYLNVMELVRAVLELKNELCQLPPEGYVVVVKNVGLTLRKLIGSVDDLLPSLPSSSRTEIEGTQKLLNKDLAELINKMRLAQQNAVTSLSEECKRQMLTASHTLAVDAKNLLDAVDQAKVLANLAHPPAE
SF-1 act: activators of human SF-1, primary screen, cell-based, CHO-K1, Gal4-SF-1 LBD, luciferase luminescence. Steroidogenic factor 1 (Homo sapiens), Q13285. CHO-K1 Gal4-SF-1 LBD luciferase reporter; % increase over DMSO SF-1-specific signal. activation, % at 10 µM. 65,000 tested, 1.9% active. AID 522, 2006;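 active means activation above the mean activation of all tested compounds plus 3 SD, cut at about 50% in these data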
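Material: Gal4–SF-1 LBD one-hybrid luciferase reporter in CHO-K1 cells | Amount: 4,000 cells per well | Compound dosing: 10 µM single point, 1% DMSO | Schedule: 20 h compound treatment, 37 °C | Measured by: SteadyLite luciferase luminescence | Evaluation: Percent activation versus DMSO | Control set: DMSO-treated SF-1-transfected cells as negative, DMSO-treated mock-transfected cells lacking SF-1 as background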
The depositor's hits bear a star; . = not tested or not shown; [ ] = remark or other dose.

SMILES	ERa SRC1 pot	ERa coact inh	RORA act	ERb coact inh	Pyk2 oligo antag	SF-1 act
CC(=O)Nc1ccc2nc(-c3ccncc3)[nH]c2c1	79	-1	.	7	0.2	.
COc1ccc(N(CC(=O)NCc2ccco2)S(=O)(=O)c2ccc(OC)c(OC)c2)cc1	94	2	14	54*[fluorescence artefact?]	-0.36	-2
O=C(O)c1ccccc1C1=Nc2ccc(O)cc2Oc2cc(O)ccc21	46	35	0	62*[fluorescence artefact?]	0.49	-12
CCOC(=O)c1cc(C(=O)OCC)c2cccc(C)n2c1=O	.	.	.	.	0.65	.
CCCCSc1nc2c(cc1C#N)CCC2	103	-1	2	-3	1.7	-2
Cc1ccc(-n2ncc3c(=O)n(CC#N)cnc32)cc1C	104	-7	26	5	-0.25	13
C[C@]12CC[C@@H]3c4ccc(O)cc4CC[C@H]3[C@@H]1CC[C@@H]2OC(=O)CCC(=O)O	107	9	-21	4	.	10
COc1ccc(CC(=O)Nc2cc(C)c3c(=O)oc4ccccc4c3n2)cc1	243*	38	-12	53*[fluorescence artefact?]	.	11
CC(C)c1nc2sc3c(NCc4ccccc4)ncnc3c2c2c1COC(C)(C)C2	366*[fluorescence artefact?]	10	.	25	-1.3	.
Clc1ccc(-c2nnc3sc(-c4ccc(Br)o4)nn23)c(Cl)c1	.	.	1	.	0.18	-10
CCC(=O)Nc1cccc(NC(C)=O)c1	27	84*[fluorescence artefact?]	.	78*	.	.
O=C(CSc1ncnc2c1oc1ccccc12)NCc1ccc(F)cc1	784*[fluorescence artefact?]	49	8	57*[fluorescence artefact?]	.	10
C[N+]1(CCOc2ccc([N+](=O)[O-])cc2)CCOCC1	.	.	.	.	-0.62	.
O=C(Nc1nc(-c2ccccc2)cs1)C1CCCCN1S(=O)(=O)c1ccc(Cl)cc1 (configuration not stated)	.	.	.	.	-1.6	.
Cc1ccccc1NC(=O)c1cccc2nccnc12	93	2	42	1	-0.3	12
COc1ccc(Oc2ncnc3c2oc2ccc(Br)cc23)cc1	416*	43	12	30	2.9	6
O=C(CSc1nnnn1-c1ccccc1)Nc1nsc(-c2ccc(Cl)cc2)n1	141	73*	-71	39	-0.64	-88
O=C(NCCCCNC(=O)c1ccc(Br)s1)c1ccc(Br)s1	.	.	.	.	0.33	.
CC1=NOC(=O)/C1=C\c1ccc(-c2cc(Cl)ccc2Cl)o1	145	10	.	7	0.98	.
Nc1c(C(=O)Nc2ccc(Cl)cc2)oc2ccccc12	96	4	74*	-8	.	106*
Cc1c(C(=O)Nc2ccc(Cl)cn2)oc2ccccc12	119	-12	-20	-7	0.11	2
COc1ccc(-c2coc3cc(O)cc(O)c3c2=O)cc1	82	2	30	12	.	97*
N#Cc1c2n(c3c(=O)n(Cc4ccc(Cl)cc4)cnc13)CCCC2	117	5	2	-5	-3.5*	4
COc1ccc(Cl)cc1S(=O)(=O)N1CCN(C(=O)c2cc(OC)c(OC)c(OC)c2)CC1	102	-6	-4	-1	-1.2	-7
CC(NC(=O)c1ccccc1NC(=O)c1ccco1)c1ccccc1 (configuration not stated)	241*[fluorescence artefact?]	34	-28	12	-0.42	-4
O=C(COc1ccccc1Cl)Nc1ccc(Cl)cn1	64	12	62*	8	-0.02	74*
CC1(C)CC(=O)C(C=Nc2ccc3[nH]ncc3c2)=C(O)C1	84	-3	18	21	-0.73	79*
COc1c(S(=O)(=O)N2CCCCC2)ccc2c(S(=O)(=O)N3CCCCC3)cccc12	107	-32	-8	-27	-3.5*	1
Cc1onc(-c2c(Cl)cccc2Cl)c1C(=O)N1CCc2ccccc2C1	96	1	.	0	0.43	.
